Reference: paper PMC4257110 (International Journal of Nanomedicine, 2014)
In brackets after ≈: the same amount, converted by molar mass.

Experiments:
[1] = assay type: in vivo, guinea pigs
[2] = In vitro release of coumarin-6 from PLGA NPs; assay type: physicochemical; conditions: PBS (pH 7.4), 72 hours, 37°C
Outline: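 A dialysis bag holding 3.0 mL nanosuspension plus 2.0 mL PBS pH 7.4 sat in 15 mL PBS pH 7.4 at 37°C, stirred at 100 rpm. At set time points 1 mL of medium was withdrawn and replaced with fresh medium, and coumarin-6 was quantified by HPLC.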

[3] = Pharmacokinetics of TS IIA, Sal B and PNS; assay type: in vivo, guinea pigs; conditions: RW administration, NPs versus compound solution, not dose-normalised
Outline: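 Guinea pigs (250–300 g; 78, two groups) received round-window dosing of loaded PLGA NPs (12.43 μg/kg TS IIA, 766.38 μg/kg Sal B, 1.05/2.08/2.31 mg/kg R1/Rg1/Rb1) or solution in ethanol/glycerol/PEG 400 2:1:2 (0.73, 8, 3.13/4.38/3.82 mg/kg); saline blank. At 0.17–36 h under anesthesia, perilymph was drawn through the RWM and plasma taken from cardiac blood. Acetic ether (TS IIA, Sal B) or methanol (PNS) extraction, HPLC; n=3.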

[4] = assay type: physicochemical; conditions: PLGA NPs loaded with TS IIA, Sal B, PNS; PLGA L:G 50:50; RP-HPLC
Outline: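 Free drug: a dialysis bag (8–14 kDa cutoff) holding 2 mL saline with 0.2% SDS was placed in 25 mL nanosuspension for 12 h, and the bag contents were assayed by HPLC. Total drug: 1 mL nanosuspension dissolved in acetonitrile, extracted with methanol, 0.22-μm filtered. C18 column, 25°C, acetonitrile/0.05% phosphoric acid gradient, 1.0 mL/min, 203 nm (PNS) or 280 nm (TS IIA, Sal B). EE calculated from free and total drug.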

[5] = In vitro release of TS IIA, Sal B and PNS from PLGA NPs and of free drugs; assay type: physicochemical; conditions: saline containing 0.2% SDS, dialysis, 37°C; for released from NPs: PLGA NPs loaded with TS IIA, Sal B, PNS, within 72 hours; for free drug released: free drugs (control), first 6 hours
Outline: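 Dialysis release: a sealed bag with sample dispersed in 2.0 mL saline plus 0.2% (w/v) SDS was immersed in 30 mL of the same medium at 37°C with horizontal shaking at 100 rpm. 1 mL of medium was withdrawn at set intervals and drug content measured by HPLC.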

[6] = Maximum solubility in mixed solvents; assay type: physicochemical; conditions: mixed solvents (ethanol/glycerol/PEG 400 = 2:1:2), organic solvent or mixture
[7] = PL, guinea pigs, RW administration, NPs versus solution

Compound | AUC0–t in PL, NPs higher than coumarin-6 solution [1, 7] [fold] | Cmax in PL, NPs higher than coumarin-6 solution [1, 7] [fold] | time up to which coumarin-6 was found in the PL ([1]; RW administration of coumarin-6 NPs) | time after which no coumarin-6 was detected in PL ([1]; RW administration of coumarin-6 solution) [h] | coumarin-6 detected in the plasma ([1]; plasma of several guinea pigs, RW administration of coumarin-6 NPs or solution) | in vitro cumulative release of coumarin-6 from the NPs [2] [%] | AUC0–t in the PL, NPs greater compared with compound solution [3] [fold] | Cmax in the PL, NPs higher compared with compound solution [3] [fold] | entrapment efficiency of the NPs [4] [%] | released from NPs [5] | free drug released [5] [%] | solubility [6] [µg/mL]
CCN(CC)c1ccc2cc(-c3nc4ccccc4s3)c(=O)oc2c1 [coumarin-6] | 4.7 | 10.9 | up to 96 hours | 36 | An infinitesimal amount | < 2 |  |  |  |  |  | 
CC(C)=CCC[C@](C)(O[C@@H]1O[C@H](CO)[C@@H](O)[C@H](O)[C@H]1O)[C@H]1CC[C@]2(C)[C@@H]1[C@H](O)C[C@@H]1[C@@]3(C)CC[C@H](O)C(C)(C)[C@@H]3[C@@H](O[C@@H]3O[C@H](CO)[C@@H](O)[C@H](O)[C@H]3O)C[C@]12C [Rg1, ginsenoside Rg1] |  |  |  |  |  |  | 3.1 | 10.0 | 44.98 | 76.2% | > 79 | 
salvianolic acid B [Sal B] |  |  |  |  |  |  |  |  | 92.88 | 93.0% | > 79 | 
CC(C)=CCC[C@](C)(O[C@@H]1O[C@H](CO[C@@H]2O[C@H](CO)[C@@H](O)[C@H](O)[C@H]2O)[C@@H](O)[C@H](O)[C@H]1O)[C@H]1CC[C@]2(C)[C@@H]1[C@H](O)C[C@@H]1[C@@]3(C)CC[C@H](O[C@@H]4O[C@H](CO)[C@@H](O)[C@H](O)[C@H]4O[C@@H]4O[C@H](CO)[C@@H](O)[C@H](O)[C@H]4O)C(C)(C)[C@@H]3CC[C@]12C [Rb1, ginsenoside Rb1] |  |  |  |  |  |  | 7.1 | 16.7 | 93.56 | 76.0% | > 79 | 

Results, then the compound that gave them:

AUC0–t in PL, NPs higher than coumarin-6 solution [1, 7] [fold] | Cmax in PL, NPs higher than coumarin-6 solution [1, 7] [fold] | time up to which coumarin-6 was found in the PL ([1]; RW administration of coumarin-6 NPs) | time after which no coumarin-6 was detected in PL ([1]; RW administration of coumarin-6 solution) [h] | coumarin-6 detected in the plasma ([1]; plasma of several guinea pigs, RW administration of coumarin-6 NPs or solution) | in vitro cumulative release of coumarin-6 from the NPs [2] [%] | AUC0–t in the PL, NPs greater compared with compound solution [3] [fold] | Cmax in the PL, NPs higher compared with compound solution [3] [fold] | entrapment efficiency of the NPs [4] [%] | released from NPs [5] | free drug released [5] [%] | solubility [6] [µg/mL] | Compound
 |  |  |  |  |  |  |  | 91.81 | 23.6% | > 79 | 1830 (≈ 6.22 mM) | Cc1coc2c1C(=O)C(=O)c1c-2ccc2c1CCCC2(C)C [TS IIA, tanshinone IIA]
 |  |  |  |  |  | 4.0 | 14.4 | 37.87 | completely released | > 79 |  | CC(C)=CCC[C@](C)(O[C@@H]1O[C@H](CO)[C@@H](O)[C@H](O)[C@H]1O)[C@H]1CC[C@]2(C)[C@@H]1[C@H](O)C[C@@H]1[C@@]3(C)CC[C@H](O)C(C)(C)[C@@H]3[C@@H](O[C@@H]3O[C@H](CO)[C@@H](O)[C@H](O)[C@H]3O[C@@H]3OC[C@@H](O)[C@H](O)[C@H]3O)C[C@]12C [R1, notoginsenoside R1]
